In series [1] the target is T1, 3-oxo-5-alpha-steroid 4-dehydrogenase 1 (Homo sapiens, UniProt P18405).
T1 sequence (P18405 whole entry): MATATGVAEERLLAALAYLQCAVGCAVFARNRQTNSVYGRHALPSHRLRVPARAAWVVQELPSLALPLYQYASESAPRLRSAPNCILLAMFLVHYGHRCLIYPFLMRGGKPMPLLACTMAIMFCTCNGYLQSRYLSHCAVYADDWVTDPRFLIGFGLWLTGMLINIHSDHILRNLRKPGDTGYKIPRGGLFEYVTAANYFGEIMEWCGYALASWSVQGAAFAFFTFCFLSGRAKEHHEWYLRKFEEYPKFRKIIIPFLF
The series can be described thus: Inhibition of recombinant human Steroid 5-alpha-reductase type I. The method in brief:
(§1)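 Baculovirus-expressed recombinant human type 1 or type 2 5α-reductase; cofactor and inhibitor preincubated with the enzyme before testosterone is added. Fixed-time assay following conversion of testosterone to DHT with and without inhibitor. The IC50 is the nM concentration giving 50% inhibition of DHT formation.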

Series [2] addresses T2, 3-oxo-5-alpha-steroid 4-dehydrogenase 2 (Homo sapiens, UniProt P31213).
T2 sequence (P31213 whole entry): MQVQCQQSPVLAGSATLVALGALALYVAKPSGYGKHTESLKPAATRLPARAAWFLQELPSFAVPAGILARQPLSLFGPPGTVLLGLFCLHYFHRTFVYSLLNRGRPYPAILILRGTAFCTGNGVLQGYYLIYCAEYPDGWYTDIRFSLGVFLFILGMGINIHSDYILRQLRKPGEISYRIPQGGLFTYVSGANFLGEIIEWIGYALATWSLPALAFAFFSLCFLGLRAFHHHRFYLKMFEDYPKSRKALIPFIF
The series can be described thus: Inhibition of recombinant human Steroid 5-alpha-reductase type 2. An outline of the steps:
as §1

Series [3] in a line: Kinetic Parameter Ki for Inhibition of Type-2 5-alpha-reductase.
A short description of series [4]: Kinetic Parameter k3/k1 for Inhibition of Type-2 5-alpha-reductase. The method in brief: (§2)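 Baculovirus-expressed recombinant human type 1 or type 2 5α-reductase; conversion of testosterone to DHT followed over time with and without inhibitor under standard conditions. Second-order rate constants obtained by fitting progress data to the integrated first-order rate equation for time-dependent inhibition.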

Series [5] is described as follows: Kinetic Parameter k3/k1 for Inhibition of Type 1 5-alpha-reductase. An outline of the steps:
as §2

The nature of series [6]: Kinetic Parameter Ki for Inhibition of Type 1 5-alpha-reductase.

Regarding `C[C@]12C=CC(=O)NC1CCC1C2CC[C@]2(C)C(C(=O)Nc3cccc(C(F)(F)F)c3)CCC12` (stereo not given in full), the IC50 (in general, the concentration that gives 50% inhibition) in series [1] came to 12.5 nM; in series [2], 0.1 nM.
Regarding `C[C@]12C=CC(=O)NC1CCC1C2CC[C@]2(C)C(C(=O)N3CCCCc4ccccc43)CCC12` (stereo not given in full), the IC50 in series [1] was 595 nM; in series [2], 10.2 nM.
Consider `CCN(C(=O)C1CCC2C3CCC4NC(=O)C=C[C@]4(C)C3CC[C@]12C)c1ccccc1` (stereo not given in full), for which the IC50 in series [1] was determined as 614 nM; in series [2], 7.9 nM.
With `C[C@]12C=CC(=O)NC1CCC1C2CC[C@]2(C)C(C(=O)Nc3cccc(F)c3)CCC12` (stereo not given in full), the figures for the IC50 in series [1] and in series [2] were 23 nM and 0.2 nM, respectively.
For the compound `C[C@]12C=CC(=O)NC1CCC1C2CC[C@]2(C)C(C(=O)N3CCCc4ccccc43)CCC12` (stereo not given in full), the 50% inhibitory concentration (IC50) in series [1] is 154 nM; in series [2] it was 1.4 nM.
On the same counts, the results for `C[C@]12C=CC(=O)NC1CCC1C2CC[C@]2(C)C(C(=O)Nc3cccc(Br)c3)CCC12` (stereo not given in full) are 20.5 nM and 0.2 nM.
As to `Cc1ccccc1NC(=O)C1CCC2C3CCC4NC(=O)C=C[C@]4(C)C3CC[C@]12C` (stereo not given in full), the IC50 is 30.3 nM in series [1] and under 0.1 nM in series [2].
As to `COc1cccc(NC(=O)C2CCC3C4CCC5NC(=O)C=C[C@]5(C)C4CC[C@]23C)c1` (stereo not given in full), the results for the IC50 in series [1] and in series [2] were 19 nM and under 1 nM, respectively.
In the same order, the values of `C[C@]12C=CC(=O)NC1CCC1C2CC[C@]2(C)C(C(=O)Nc3cccc(Cl)c3)CCC12` (stereo not given in full) are 18.2 nM and 0.1 nM.
Take `C[C@]12C=CC(=O)NC1CCC1C2CC[C@]2(C)C(C(=O)Nc3cccc(O)c3)CCC12` (stereo not given in full): the IC50 in series [1] is 52 nM; in series [2], under 1 nM.
Turning to `C[C@]12C=CC(=O)NC1CCC1C2CC[C@]2(C)C(C(=O)N(c3ccccc3)c3ccccc3)CCC12` (stereo not given in full), the IC50 is over 1000 nM in series [1] and 25.2 nM in series [2].
For the compound `C[C@]12C=CC(=O)NC1CCC1C2CC[C@]2(C)C(C(=O)Nc3ccccc3N)CCC12` (stereo not given in full), the concentration for half-maximal inhibition (IC50) is 130 nM in series [1] and under 1 nM in series [2].
On the same counts, the results for `C[C@]12C=CC(=O)NC1CCC1C2CC[C@]2(C)C(C(=O)Nc3ccccc3-c3ccccc3)CCC12` (stereo not given in full) are 38.3 nM and under 0.1 nM.
Take `C[C@]12C=CC(=O)NC1CCC1C2CC[C@]2(C)C(C(=O)Nc3ccc(O)cc3)CCC12` (stereo not given in full): the results for the IC50 in series [1] and in series [2] were 74 nM and under 1 nM, respectively.
On to `C[C@]12C=CC(=O)NC1CCC1C2CC[C@]2(C)C(C(=O)Nc3cccc(-c4ccccc4)c3)CCC12` (stereo not given in full), for which the IC50 was 14 nM in series [1] and under 0.1 nM in series [2]. In addition, the inhibition constant Ki (as a rule, the dissociation constant of the complex between target and ligand, obtained from inhibition or displacement) in series [3] amounted to 1.4 nM; in series [6], 24 nM. Moreover, the k3/ki in series [4] turned out to be 5000000 M⁻¹ s⁻¹; in series [5], 51000 M⁻¹ s⁻¹.
Consider `COc1ccccc1NC(=O)C1CCC2C3CCC4NC(=O)C=C[C@]4(C)C3CC[C@]12C` (stereo not given in full), for which the 50% inhibitory concentration (IC50) was 11 nM in series [1] and under 1 nM in series [2].
Consider `C[C@]12C=CC(=O)NC1CCC1C2CC[C@]2(C)C(C(=O)Nc3ccc(C(=O)c4ccccc4)cc3)CCC12` (stereo not given in full), for which the figures for the IC50 in series [1] and in series [2] were 19 nM and 1.6 nM, respectively.
Regarding `Cc1cccc(NC(=O)C2CCC3C4CCC5NC(=O)C=C[C@]5(C)C4CC[C@]23C)c1` (stereo not given in full), the IC50 was 24.6 nM in series [1] and 0.3 nM in series [2].
Regarding `COc1ccc(NC(=O)C2CCC3C4CCC5NC(=O)C=C[C@]5(C)C4CC[C@]23C)cc1` (stereo not given in full), the IC50 was 26 nM in series [1] and under 1 nM in series [2].
`C[C@]12C=CC(=O)NC1CCC1C2CC[C@]2(C)C(C(=O)Nc3ccc(-c4ccccc4)cc3)CCC12` (stereo not given in full): the values for the IC50 in series [1] and in series [2] were 34.9 nM and 2.2 nM, respectively.
In the case of `C[C@]12C=CC(=O)NC1CCC1C2CC[C@]2(C)C(C(=O)Nc3cccc(C(=O)c4ccccc4)c3)CCC12` (stereo not given in full), the figures for the IC50 in series [1] and in series [2] were 12 nM and under 1 nM, respectively.
Take `C[C@]12C=CC(=O)NC1CCC1C2CC[C@]2(C)C(C(=O)Nc3ccccc3F)CCC12` (stereo not given in full): the IC50 in series [1] was 7.9 nM; in series [2], under 0.1 nM.
As to `Cc1cccc(C)c1NC(=O)C1CCC2C3CCC4NC(=O)C=C[C@]4(C)C3CC[C@]12C` (stereo not given in full), the IC50 in series [1] was 14 nM; in series [2], under 1 nM.
Consider `C[C@]12C=CC(=O)NC1CCC1C2CC[C@]2(C)C(C(=O)Nc3cccc(N)c3)CCC12` (stereo not given in full), for which the half-inhibitory concentration (IC50) in series [1] was 94 nM; in series [2], under 1 nM.
Regarding `C[C@]12C=CC(=O)NC1CCC1C2CC[C@]2(C)C(C(=O)Nc3ccccc3C(F)(F)F)CCC12` (stereo not given in full), the figures for the IC50 in series [1] and in series [2] were 5.6 nM and under 0.1 nM, respectively. The Ki was determined as 1.3 nM in series [3] and 12 nM in series [6]. Further, the results for the k3/ki in series [4] and in series [5] were 9700000 M⁻¹ s⁻¹ and 35000 M⁻¹ s⁻¹, respectively.
For `Cc1ccc(NC(=O)C2CCC3C4CCC5NC(=O)C=C[C@]5(C)C4CC[C@]23C)cc1` (stereo not given in full), the IC50 in series [1] is 17.2 nM; in series [2], 0.1 nM.
On to `C[C@]12C=CC(=O)NC1CCC1C2CC[C@]2(C)C(C(=O)Nc3ccc(C(F)(F)F)cc3)CCC12` (stereo not given in full), for which the values for the IC50 in series [1] and in series [2] were 20.9 nM and 0.4 nM, respectively.
`C[C@]12C=CC(=O)NC1CCC1C2CC[C@]2(C)C(C(=O)Nc3cc(C(F)(F)F)ccc3C(F)(F)F)CCC12` (stereo not given in full): the IC50 in series [1] is 5.8 nM; in series [2], under 0.1 nM. Besides, the Ki in series [3] was 0.5 nM; in series [6], 2.4 nM. The k3/ki in series [4] came out at 7000000 M⁻¹ s⁻¹; in series [5] it was 270000 M⁻¹ s⁻¹.
Consider `C[C@]12C=CC(=O)NC1CCC1C2CC[C@]2(C)C(C(=O)Nc3ccccc3)CCC12` (stereo not given in full), for which the IC50 stood at 20 nM in series [1] and 0.2 nM in series [2]. Also, the Ki came out at 1.7 nM in series [3] and 230 nM in series [6]. Besides, the k3/ki stood at 1700000 M⁻¹ s⁻¹ in series [4] and 3900 M⁻¹ s⁻¹ in series [5].
Consider `C[C@]12C=CC(=O)NC1CCC1C2CC[C@]2(C)C(C(=O)Nc3ccc(N)cc3)CCC12` (stereo not given in full), for which the IC50 in series [1] was 120 nM; in series [2], under 1 nM.
For `C[C@]12C=CC(=O)NC1CCC1C2CC[C@]2(C)C(C(=O)Nc3ccccc3Cl)CCC12` (stereo not given in full), the results for the IC50 in series [1] and in series [2] were 14.5 nM and under 0.1 nM, respectively.
Consider `CN(C(=O)C1CCC2C3CCC4NC(=O)C=C[C@]4(C)C3CC[C@]12C)c1ccccc1` (stereo not given in full), for which the half-maximal inhibitory concentration (IC50) in series [1] came out at 350 nM; in series [2] it was 24.6 nM.
Consider `C[C@]12C=CC(=O)NC1CCC1C2CC[C@]2(C)C(C(=O)Nc3cccc4ccccc34)CCC12` (stereo not given in full), for which the IC50 in series [1] was 8.1 nM; in series [2], 0.2 nM. Moreover, the Ki stood at 0.5 nM in series [3] and 70 nM in series [6]. In series [4], this compound registered a k3/k1 of 2100000 M⁻¹ s⁻¹.
With `C[C@]12C=CC(=O)NC1CCC1C2CC[C@]2(C)C(C(=O)Nc3ccc(Cl)cc3)CCC12` (stereo not given in full), the concentration for half-maximal inhibition (IC50) in series [1] turned out to be 6.8 nM; in series [2], 0.2 nM.
In the same order, the values of `C[C@]12C=CC(=O)NC1CCC1C2CC[C@]2(C)C(C(=O)Nc3ccccc3C(=O)c3ccccc3)CCC12` (stereo not given in full) are 28.7 nM and under 1 nM.
Regarding `C[C@]12C=CC(=O)NC1CCC1C2CC[C@]2(C)C(C(=O)Nc3ccccc3O)CCC12` (stereo not given in full), the results for the IC50 in series [1] and in series [2] were 12.9 nM and under 1 nM, respectively.
For the compound `C[C@]12C=CC(=O)NC1CCC1C2CC[C@]2(C)C(C(=O)Nc3ccc4ccccc4c3)CCC12` (stereo not given in full), the IC50 in series [1] came to 17.2 nM; in series [2], 0.2 nM.
In the case of `C[C@]12C=CC(=O)NC1CCC1C2CC[C@]2(C)C(C(=O)Nc3ccc(F)cc3)CCC12` (stereo not given in full), the IC50 in series [1] worked out at 22.5 nM; in series [2], 0.2 nM.

The values above are taken from ChEMBL document CHEMBL1128511, “4-Aza-3-oxo-5 alpha-androst-1-ene-17 beta-N-aryl-carboxamides as dual inhibitors of human type 1 and type 2 steroid 5 alpha-reductases. Dramatic effect of N-aryl substituents on type 1 and type 2 5 alpha-reductase inhibitory potency” (J Med Chem, 1995).
